A selection: hits, their analogues and other compounds. The true share with any hit is near 1.5%.
PG9 binder: small molecules binding HIV-1 gp120 antibody PG9; TR-FRET gp120-PG9 antibody binding; inhibition, % at 6.7 µM; 360,000 compounds, 0.43% hits; in the data active = inhibition above about 8.5%
NR2E3 ag-1: activates human NR2E3 receptor; 360,000 compounds, 0.35% hits; CHO-S Gal4-NCOR/VP16-NR2E3 two-hybrid, luciferase; inhibition of corepressor binding, % at 3.98 µM;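 active = inhibition above the mean of all tested compounds plus 3 SD, cut at about 70% in these data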;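 note: 0% = DMSO with NR2E3 transfected cells and 100% = cells lacking NR2E3 construct; higher means lower luciferase signal from less NR2E3 corepressor binding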
NR2E3 ag-2: NR2E3 (human) agonism | 320,000 compounds, 0.12% hits | inhibition of corepressor binding, % at 4.78 µM | AID 2300 | GST-NR2E3/biotin-RetCOR TR-FRET, 1536-well;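 active = percent inhibition above the cutoff of mean plus 3 SD of all tested compounds, set per screening campaign, cut at about 20% in these data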;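 note: 0% = DMSO wells and 100% = biotin wells as full block of FRET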
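Material: NR2E3–RetCOR corepressor complex / Amount: 1.35 nM GST-NR2E3 / Medium: Tris pH 7.5 / Compound: single nominal compound dose of 4.8 µM / Incubation: 5 h at 4 °C / Technique: TR-FRET, Eu(K)-anti-GST donor, streptavidin-D2 acceptor, ex 340, em 617/671 nm / Read-out basis: percent loss of FRET ratio relative to control wells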
NR1D1 modulator: modulators of human Rev-erb alpha DNA binding | AID 1259318 | Rev-erbα–FITC-DNA binding, fluorescence polarization, 90 min | activity, % at 10 µM | P20393 | 370,000 compounds, 0.79% hits;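 active = activity above about 14%, limit read from the data; passing the limit was not always enough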;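 note: 0% = DMSO wells with 35 nM protein and 100% = DMSO wells with 750 nM protein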
Target sequence (P20393 whole entry, looked up): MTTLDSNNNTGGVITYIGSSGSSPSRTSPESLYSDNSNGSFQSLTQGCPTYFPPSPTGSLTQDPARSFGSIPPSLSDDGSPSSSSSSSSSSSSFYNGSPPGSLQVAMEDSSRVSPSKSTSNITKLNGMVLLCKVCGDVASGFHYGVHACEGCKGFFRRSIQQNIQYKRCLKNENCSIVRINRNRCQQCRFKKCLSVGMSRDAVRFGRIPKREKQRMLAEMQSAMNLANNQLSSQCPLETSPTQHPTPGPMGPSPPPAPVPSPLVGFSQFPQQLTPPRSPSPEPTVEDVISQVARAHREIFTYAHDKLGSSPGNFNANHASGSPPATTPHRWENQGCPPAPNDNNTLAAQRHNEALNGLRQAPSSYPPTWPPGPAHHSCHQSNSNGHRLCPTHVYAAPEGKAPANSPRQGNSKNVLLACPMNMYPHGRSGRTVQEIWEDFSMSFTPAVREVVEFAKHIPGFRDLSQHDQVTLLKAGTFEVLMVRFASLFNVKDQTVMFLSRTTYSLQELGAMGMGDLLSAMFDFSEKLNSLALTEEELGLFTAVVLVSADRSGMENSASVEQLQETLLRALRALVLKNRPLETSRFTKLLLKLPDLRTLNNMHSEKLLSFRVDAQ
NR2E3 ag conf: confirmation of human NR2E3 agonists; AID 624378; shares compounds with NR2E3 ag-1; 2,300 compounds, 51% hits; inhibition, % at 3.98 µM; CHO-S mammalian two-hybrid NR2E3-NCOR, luciferase luminescence;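 active = average inhibition above a cutoff equal to the mean inhibition of all tested compounds plus one SD, cut at about 70% in these data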;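 note: 0% = DMSO in NR2E3 cells and 100% = DMSO in cells lacking NR2E3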
VP16 counter: reduces GAL4-VP16 reporter signal in NR2E3 counterscreen. inhibition, % at 3.98 µM. 2,300 compounds, 29% hits. CHO-S GAL4-VP16 luciferase reporter, luminescence. AID 624379. shares compounds with NR2E3 ag-1;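 active = mean inhibition above a cutoff equal to the average over all tested compounds plus one standard deviation, cut at about 70% in these data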;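 note: luciferase from a UAS reporter driven by GAL4-VP16 transactivation; 0% = DMSO with VP16-transfected cells and 100% = DMSO with cells lacking VP16; higher means less reporter light so more repression of VP16 activity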
Starred values were filed as active, the others as inactive; · = not tested or not shown.

SMILES | PG9 binder | NR2E3 ag-1 | NR2E3 ag-2 | NR1D1 modulator | NR2E3 ag conf | VP16 counter
Cc1cc(C)nc(SCC(=O)Nc2ccnc3ccccc23)n1 | 1 | 84* | 1 | -3 | 92* | 83*
COc1cc(/C=C2\SC(=S)NC2=O)ccc1OS(=O)(=O)c1ccccc1 | · | · | -1 | · | · | ·
COc1ccc(NC(=O)CSc2nncc3ccccc23)cc1 | 2 | 7 | 0 | -2 | · | ·
Cc1ccc2c(c1)nnn2C1CCN(S(=O)(=O)c2ccc(C(=O)O)cc2)CC1 | 1 | -20 | 0 | -2 | · | ·
Oc1ccc(Nc2nc3ccccc3nc2Nc2ccc(O)cc2)cc1 | · | 95* | 2 | · | · | ·
Cc1ccc2nc(-c3ccc(NC(=O)CSc4nnc(-c5cccc(Cl)c5)n4Cc4ccco4)cc3)sc2c1 | · | · | · | -3 | · | ·
O=C1NC(=O)C(=Cc2ccc(Cl)cc2Cl)S1 | -3 | 62 | · | 2 | 91* | -4
COc1ccc(C(C(=O)N(C)C2CCCC2)N(Cc2ccc(F)cc2)C(=O)c2csc3ccc(Cl)cc23)cc1OC (stereo not given) | · | · | · | 4 | · | ·
COC1=CC(=O)c2nc(Cl)ccc2C1=O | 0 | 64 | · | -2 | 36 | 33
O=S1(=O)c2c(NCc3ccco3)cccc2Oc2ccccc2CN1Cc1cn(Cc2ccc(F)cc2)nn1 | · | · | · | 7 | · | ·
COc1ccc(CCNC(=O)C2CC3Cn4c(nc5cc6ccccc6cc54)C3N2C)cc1 (stereo not given) | 1 | 53 | -3 | -5 | 32 | 35
CCOC(=O)C1(Cc2ccc(Cl)cc2)CCN(C(C)Cc2ccc(O)c(OC)c2)CC1 (stereo not given) | 2 | 64 | 6 | -5 | 86* | 75*
Clc1ccc(CSc2nnc(Cn3cnc4ccccc43)o2)cc1 | 1 | 60 | 0 | 0 | 80* | 69
CCC(C)Nc1nc(-c2ccccn2)nc2ccccc12 (stereo not given) | 3 | 100* | 2 | -3 | 99* | 56
COC(=O)c1c(C)nn(-c2ccc(OC(F)(F)F)cc2)c1-c1snnc1C | -2 | 2 | 1 | -4 | · | ·
CC(C)(C)N1Cc2nnn(Cc3ccccc3)c2-c2cc(N3CCCC3)ccc2S1(=O)=O | · | · | · | -1 | · | ·
CCN(CC)S(=O)(=O)c1ccc(C(=O)NNC(=O)c2csc(N3CCOCC3)n2)cc1 | 3 | 1 | -1 | -1 | · | ·
CCOC(=O)c1c(C)[nH]c(C(=O)C(C)OC(=O)c2cccc(OCc3c(C)noc3C)c2)c1C (stereo not given) | -4 | 76* | -2 | 6 | 83* | 64
O=C(NCc1ccccc1CN1CCCC1)c1cccc(N2CCCC2=O)c1 | 1 | 78* | 6 | -2 | -7 | -9
S=C1NCCc2ccc(Cl)cc2C1c1ccccc1 (stereo not given) | -1 | 61 | 3 | 0 | 43 | 21
CO[C@@]12[C@@H]3N[C@H]3CN1C1=C(C(=O)C(N)=C(C)C1=O)[C@@H]2COC(N)=O | · | · | · | -7 | · | ·
CCN(CC)C(=O)c1oc2ccc(S(=O)(=O)N3CC(C)CC(C)C3)cc2c1C (stereo not given) | -2 | 93* | 3 | 6 | 91* | 72*
C=C1CC[C@H](O)C/C1=C/C=C1\CCCC2(C)C1CCC2C(C)CCCC(C)C (stereo not given in full) | · | · | · | 6 | · | ·
Nc1[nH]c2cc(Cl)ccc2c1C(=O)N1CCOCC1 | · | · | · | -2 | · | ·
C[C@]12C=CC(=O)C=C1CCC1C2[C@@H](O)C[C@@]2(C)C1CC[C@]2(O)C(=O)COP(=O)(O)O (stereo not given in full) | · | · | · | 4 | · | ·
SMILES | PG9 binder | NR2E3 ag-1 | NR2E3 ag-2 | NR1D1 modulator | NR2E3 ag conf | VP16 counter
Nc1cc(S(=O)(=O)Nc2ccc(Cl)cc2)ccc1N1CCOCC1 | 3 | 55 | -1 | -2 | 85* | 64
O=C(c1cc([N+](=O)[O-])ccc1N1CCOCC1)N1CCCCC1 | -2 | 21 | -3 | 0 | · | ·
Nc1ccccc1Nc1cc(-c2ccccc2)nn1-c1cccc(Cl)c1 | -4 | 1 | -6 | 4 | · | ·
O=C1NC[C@H](c2ccccc2)OC(=O)[C@H](Cc2ccc(F)cc2)CC/C=C/C[C@H]1CC(=O)N(CCO)Cc1ccccc1 | 0 | 36 | · | -6 | · | ·
Cc1ccc(-c2nn3c(C)nnc3s2)cc1NC(=O)c1ccc(-c2cccc(Cl)c2)o1 | -2 | 5 | · | -8 | · | ·
O=C(NCc1ccccn1)C1CCC(CNS(=O)(=O)c2cccc3nsnc23)CC1 (stereo not given) | 1 | -8 | -3 | 1 | · | ·
CC1=C2NC(N)=[N+](Cc3ccc4c(c3)OCO4)CC2n2c(=O)n(-c3ccccc3)c(=O)n2C1 (stereo not given) | · | · | · | -3 | · | ·
COc1ccc2sc(-c3ccc(S(C)(=O)=O)cc3)c(-c3ccc4c(c3)OCCO4)c2c1 | -1 | 12 | · | 13 | · | ·
COc1cc(S(=O)(=O)NCc2ccncc2)ccc1Br | 1 | 95* | 4 | -11 | 78* | 68
Cc1cccc(C(=O)NNC(=S)NC(=O)c2cccs2)c1 | -4 | 54 | 1 | -3 | 46 | 1
Cc1cs/c(=N/C(=S)Nc2ccccc2)n1C | 1 | -162 | 7 | 13 | · | ·
COc1cccc(OC)c1OCCCCCc1c(C)n[nH]c1C | 1 | 53 | 3 | -2 | 25 | 7
CN(C)S(=O)(=O)c1cc(C(=O)Nc2ccccc2C(=O)NC2CC2)ccc1Cl | 0 | -1 | 0 | -5 | · | ·
Cc1ccc(NC(=O)CN2C(=O)CCSc3ccccc32)cc1C | · | · | · | -1 | · | ·
CCCCCn1nnnc1C1c2ccccc2OCC(=O)N1Cc1ccco1 (stereo not given) | · | · | · | -1 | · | ·
c1ccc(CSc2ncccc2-c2nc3ccccc3[nH]2)cc1 | · | · | · | 3 | · | ·
CC12CCC3c4ccc(O)cc4CCC3C1C[C@H](O)[C@@H]2O (stereo not given in full) | · | · | · | -3 | · | ·
Cc1cc(C)n(CCNC(=O)c2cc(COc3ccc4ncccc4c3)on2)n1 | -1 | 30 | 4 | 4 | · | ·
CC1(c2ccc3ccccc3c2)NC(=O)N(CC(=O)NCC(C)(C)N2CCOCC2)C1=O (stereo not given) | 1 | 1 | 2 | 4 | · | ·
COc1ccc(S(=O)(=O)N2CCCCCC2)cc1C(=O)Nc1cc(C)ccn1 | 2 | 1 | 3 | 2 | · | ·
Cc1ccc2nc(N3CCN(C=O)CC3)nc(-c3ccccc3)c2c1 | -1 | -18 | -3 | -3 | · | ·
O=C(CSc1nnc(Cn2nnc3ccccc32)o1)N(Cc1ccc(Cl)cc1)c1ccccc1 | -3 | 81* | 5 | -1 | 94* | 81*
C=CCCC1(CCC)C(=O)/C(=C(\O)c2ccccc2)C(=O)C(CCC)=C1OC (stereo not given) | · | · | · | -2 | · | ·
COc1ccc(NS(=O)(=O)c2ccc(N3CCCC3)c(N)c2)cc1 | -3 | 89* | -1 | 2 | 77* | 72*
CC(NNC(=S)N1CCN(c2ccccn2)CC1)c1nccc2ccccc12 (stereo not given) | -1 | 83* | · | -4 | 5 | 14
O=C(Nc1nccs1)c1ccc(-c2ccc(Cl)cc2)o1 | 1 | -122 | 2 | 17 | · | ·

Bioassay records (PubChem)
